MT1-MMP txn act: activates MT1-MMP transcription; 0.16% of 86,000 active; HT1080 MT1-MMP promoter luciferase reporter, luminescence, overnight; stronger effect = higher value; activation factor at 10 µM; AID 750;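 active = activation factor of at least 2 for MT1-MMP transcription at 10 µM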
MMP13 inh: MMP13 (human) collagenase inhibition; P45452; inhibition, % at 4 µM; 0.07% of 65,000 active; AID 570; MMP-13 fTHP FRET cleavage, Mca fluorescence;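 active = inhibition above the mean of compound-free control plate wells plus 3 SD, cut at about 14% in these data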;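 also: 0% = DMSO wells and 100% = wells with reference MMP-13 inhibitor after basal subtraction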
WNV protease inh: WNV NS2B-NS3 proteinase inhibition; 0.18% of 65,000 active; WNV NS2B-NS3 protease, fluorogenic substrate Ex360/Em465; stronger effect = lower value; P06935; z-score (test concentration not listed); in the data active = z-score below about -3
Target sequence (P06935 1371-1501 limits assumed): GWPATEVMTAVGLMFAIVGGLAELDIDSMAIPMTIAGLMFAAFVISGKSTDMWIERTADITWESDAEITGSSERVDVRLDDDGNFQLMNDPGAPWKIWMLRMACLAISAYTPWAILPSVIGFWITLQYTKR
Target sequence (P06935 1502-1679 limits assumed): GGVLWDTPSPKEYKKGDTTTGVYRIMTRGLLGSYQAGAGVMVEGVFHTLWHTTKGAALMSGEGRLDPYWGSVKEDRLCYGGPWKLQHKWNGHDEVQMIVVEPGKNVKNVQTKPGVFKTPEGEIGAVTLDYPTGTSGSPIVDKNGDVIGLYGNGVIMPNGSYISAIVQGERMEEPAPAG
RORA act: RORA (human) activation | CHO-K1 Gal4-RORA LBD luciferase reporter, luminescence; percent increase over mock-subtracted basal signal | activation, % at 10 µM | AID 560 | P35398 | 1.5% of 65,000 active;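 active = activation above the mean of all tested compounds plus 3 SD, cut at about 49% in these data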;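 also: 0% = DMSO-treated RORA cells and 100% = added signal equal to DMSO minus mock-transfected cells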
SF-1 act: activators of human nuclear receptor SF-1; CHO-K1 Gal4-SF-1 LBD luciferase reporter; % increase over DMSO SF-1-specific signal; activation, % at 10 µM; 1.9% of 65,000 active; Q13285;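 active = activation above the mean activation of all tested compounds plus 3 SD, cut at about 50% in these data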
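Material: CHO-K1 cells with Gal4–hSF-1 LBD chimera plus Gal4-driven luciferase / Input: 4,000 CHO-K1 cells per well / Incubation: compound exposure 20 h at 37 °C / Signal: luminescence read 15 min after SteadyLite luciferase reagent, after room-temperature equilibration / Read-out: percent activation versus DMSO / Benchmarks: DMSO negative control and −SF1 background wells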
Active calls of the source: *; · = no result given. Rows were chosen to be rich in hits. Some 2.3% of all compounds tested hit in one or more screens of this group.

SMILES	MT1-MMP txn act	MMP13 inh	WNV protease inh	RORA act	SF-1 act
O=C(Nc1ccc2c(c1)OCO2)c1cnn2cccnc12	1.1	2	0.01	61*	70*
CCOC(=O)N1CCN(C(=O)c2ccccc2-c2ccccc2)CC1	0.5	-3	0.37	17	60*
COc1ncnc2sc(-c3ccccc3)cc12	1.5	1	-0.5	28	51*
C=CCn1c(SCC(=O)OC)nc2sc3c(c2c1=O)CCN(C)C3	1.3	-26	-7.4*	11	8
O=C(CSc1nc2ccccc2[nH]1)N1CCCCC1	1.6	1	-0.02	52*	48
CCCSc1nnc(NC(=O)Nc2ccc(F)cc2)s1	1.2	-2	0.1	-1	-15
COc1ccccc1S(=O)(=O)Cc1ccc(C(=O)N2CCN(c3ccc(C)cc3)C(C)C2)o1 (stereo unspecified)	·	1	0.14	13	38
COc1ccc(-c2nnc(SCCc3ccccc3)n2N)cc1	1.3	-1	-0.52	-3	18
CCCCNS(=O)(=O)c1ccc2nc(SCC(=O)c3ccc(C#N)cc3)[nH]c2c1	1.2	-3	-0.99	-7	4
CCCNC(=O)c1c(N)n(-c2cc(OC)cc(OC)c2)c2nc3ccccc3nc12	0.9	-177	-0.31	-10	-16
Cc1cc2ncc(-c3ccc(Cl)cc3)c(N)n2n1	1.4	-4	0.26	35	55*
O=C(Nc1cccc(O)c1)c1cnn2cccnc12	1.4	·	·	·	·
CN(c1cccc(NC(=O)Nc2cccc(Cl)c2)c1)S(C)(=O)=O	1.5	4	-0.88	38	48
Cc1ccc2c(CC(=O)Nc3sccc3C(N)=O)coc2c1	1.8	1	-1.5	45	87*
COc1ccc(Cl)cc1-c1nc(-c2ccncc2)no1	1.3	2	-1.1	18	14
COc1ccc(Cn2c(C3CC3)nc3ccc(NC(C)=O)cc3c2=O)cc1	1.8	-6	-0.65	77*	58*
Cc1cc(C(=O)Nc2nc3ccc(S(C)(=O)=O)cc3s2)c(C)o1	1	-8	2.4	89*	50*
Oc1ccc(Cl)cc1-c1cc(-c2ccccc2)n[nH]1	1.4	-3	0.55	12	25
CNC(=O)c1nnc(Cc2ccc(F)cc2)o1	1.1	-4	-3.1*	-10	2
COC(=O)[C@@]1(Cc2ccc(OC)cc2)[C@H]2c3cc(C(=O)N(C)C)n(Cc4ccc(C)o4)c3C[C@H]2CN1C(=O)c1ccccc1	1.2	·	·	·	·
CCc1c(C)nc2cc(-c3ccc(OC)cc3)[nH]n2c1=O	1.5	-54	-0.8	58*	45
Cc1ccc(/C=c2\sc3nc(-c4ccco4)nn3c2=O)o1	1.1	1	-1.5	13	-2
C=CCOn1c(=O)c(-c2cc3ccccc3o2)[n+]([O-])c2ccccc21	1.6	-5	0.39	44	77*
O=C(NCCC1=CCCCC1)C1CCN(S(=O)(=O)c2cccc3nsnc23)CC1	1.1	11	0.05	-16	2
Cc1ccc2c(CC(=O)NCc3ccco3)coc2c1C	·	-2	0.26	52*	23
SMILES	MT1-MMP txn act	MMP13 inh	WNV protease inh	RORA act	SF-1 act
Cc1cc(Cl)ccc1OCC(=O)NC1CCCC1	1.3	·	·	·	·
O=C1CCn2nc(-c3ccc(Cl)cc3)cc2N1	1.5	8	-0.43	61*	31
O=C(Nc1nc(-c2nc3ccccc3s2)cs1)C1COc2ccccc2O1 (stereo unspecified)	1.5	0	0.89	13	55*
CCc1ccc(C2(O)CC(C(F)(F)F)=NN2C(=O)Cc2ccc([N+](=O)[O-])cc2)cc1 (stereo unspecified)	2*	·	·	·	·
CCOc1ccc(-c2nnn(CC(=O)NCc3ccco3)n2)cc1OCC	1	·	·	·	·
CC(=O)Nc1c(O)nc(SCC(=O)Nc2cccc(C)c2)[nH]c1=O	1.1	·	·	·	·
Nc1nc2ccc(C(=O)Nc3ccccc3)cc2s1	1.9	2	0.74	62*	90*
CC1(C)Cc2nc3sc4c(=O)[nH]cnc4c3cc2CS1	1.7	-2	-0.8	12	63*
COc1ccc(C(=O)OCC(=O)c2ccccc2)cc1S(=O)(=O)N1CCOCC1	1.2	·	·	·	·
CN(C)S(=O)(=O)c1cccc(C(=O)NCc2cccs2)c1	1.3	·	·	·	·
CCOCCOC(=O)c1ccc(-n2cncn2)nc1	1.1	·	·	·	·
Cc1ccccc1-c1noc(-c2ccc(Cl)cc2)n1	2.1*	·	·	·	·
N#C/C(C(=O)Oc1ccccc1)=C1\C=CC=CN1	1.3	2	-1.5	58*	35
COc1ccc2nc(-c3ccccc3)[nH]c2c1	0.5	-296	-1.3	0	5
COc1ccc2nc(NC(=O)c3cccc(OCc4c(C)noc4C)c3)sc2c1	0.6	-28	-0.13	86*	36
Cc1c(C(=O)N2CCOCC2)sc2nc(-c3ccccc3)cn12	1.7	5	-1.2	58*	82*
Cc1ccc(-c2nc3cnccn3c2Nc2ccccc2)o1	1	-1	3.4	49*	37
O=C1OC(N2CCN(Cc3ccccc3)CC2)c2ccccc21 (stereo unspecified)	1.2	-8	1.6	69*	-16
Cc1ccc2nc(-c3cccnc3)oc2c1	1.4	-96	-1.1	50*	33
CCCc1ccc(OCc2nc(-c3ccc(NC(=O)c4ccco4)cc3)no2)cc1	1.3	-3	-1.3	44	50*
COC(=O)c1cc(OC)c(OC)cc1NC(=O)c1cc(C)on1	1.1	7	-0.95	-12	-11
Cc1ccc(Cl)cc1N1CCN(S(=O)(=O)c2ccc3c(c2)oc(=O)n3C)CC1	1.1	2	1.6	4	-2
Nc1ccc(-c2nc3ccccc3[nH]2)cc1	0.9	-135	-0.8	38	56*
O=C(CN1N=C(C(F)(F)F)CC1(O)c1ccc([N+](=O)[O-])cc1)c1ccccc1 (stereo unspecified)	1.1	·	·	·	·
CCCCOc1ccc(-c2nnn(CC(=O)NCc3ccco3)n2)cc1	0.8	-4	0.45	198*	37
CC(=O)C(C)Oc1ccc2c3c(c(=O)oc2c1C)CCCC3 (stereo unspecified)	1.2	-74	-0.82	60*	7
CCOC(=O)C1=C(C)N(CCCC(=O)O)C(=O)NC1c1ccccc1OC(=O)c1cccc(I)c1 (stereo unspecified)	1.1	·	·	·	·
COc1ccc(-c2noc(-c3ccco3)n2)cc1OC	1.1	9	1	44	50*
O=C(Nc1ccc2c(c1)OCO2)c1ccc(Cl)s1	1.1	·	·	·	·
Cc1noc(C(=O)Nc2ccc3c(c2)OCO3)c1Cl	1.5	8	-0.23	65*	61*
